Bioassay records from PubChem BioAssay.
TRPC4 block – TRPC4 (mouse) channel inhibition; AID 2247; actives 0.39% (n = 300,000); B-score at 10 µM; HEK293 TRPC4beta/mu-opioid, DAMGO-evoked Fluo4 calcium flux; stronger effect = lower value;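 active = B-score over 3 SD under the library average, no early fluorescence shift, positive overall ratio signal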
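Assay system: TRPC4beta/mu-opioid receptor HEK293 cell line; compound dosing: single concentration per test compound; detection: Fluo4 Ca2+ flux fluorescence; evaluation: per-well B score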
TRPC4 PAM – allosteric potentiators of mouse TRPC4 channel | B-score at 10 µM | AID 2227 | HEK293 TRPC4beta/mu-opioid, DAMGO EC20, Fluo-4 Ca2+ flux; stronger effect = higher value | actives 0.42% (n = 310,000);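 active = B-score of calcium response area above 5 SD of library B-scores, with initial fluorescence ratio within 5 SD of library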
TRPC4 act – TRPC4 (mouse) channel activation | Q9QUQ5 | HEK293 TRPC4beta/mu-opioid, Fluo4 calcium fluorescence; stronger effect = higher value | actives 0.49% (n = 310,000) | B-score at 10 µM;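 active = B-score above 5 SD of library B-scores, and initial fluorescence ratio not above library mean plus 5 SD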;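 also: positive B-score marks a calcium rise read as TRPC4 activation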
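system = HEK293 cells stably co-expressing mouse TRPC4beta and mu-opioid receptor | schedule = Fluo4 dye loading 45 min at room temperature, 110 s recording | measure = B-scored integrated calcium fluorescence ratio | signal = Fluo4 calcium-sensitive dye fluorescence, kinetic, 1 Hz baseline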
TRPC6 inh – blocks the mouse TRPC6 cation channel; Q61143; HEK293-TRPC6, membrane potential dye, ACh-evoked depolarization; stronger effect = lower value; B-score at 10 µM; actives 1.1% (n = 310,000);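 active = B-score under library mean minus 3 SD, initial fluorescence not abnormally high, positive integrated signal ratio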;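 also: B-score derived from integrated fluorescence ratio over the kinetic read; more negative B-score means stronger inhibition of depolarization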
Target sequence (Q61143 whole entry, looked up): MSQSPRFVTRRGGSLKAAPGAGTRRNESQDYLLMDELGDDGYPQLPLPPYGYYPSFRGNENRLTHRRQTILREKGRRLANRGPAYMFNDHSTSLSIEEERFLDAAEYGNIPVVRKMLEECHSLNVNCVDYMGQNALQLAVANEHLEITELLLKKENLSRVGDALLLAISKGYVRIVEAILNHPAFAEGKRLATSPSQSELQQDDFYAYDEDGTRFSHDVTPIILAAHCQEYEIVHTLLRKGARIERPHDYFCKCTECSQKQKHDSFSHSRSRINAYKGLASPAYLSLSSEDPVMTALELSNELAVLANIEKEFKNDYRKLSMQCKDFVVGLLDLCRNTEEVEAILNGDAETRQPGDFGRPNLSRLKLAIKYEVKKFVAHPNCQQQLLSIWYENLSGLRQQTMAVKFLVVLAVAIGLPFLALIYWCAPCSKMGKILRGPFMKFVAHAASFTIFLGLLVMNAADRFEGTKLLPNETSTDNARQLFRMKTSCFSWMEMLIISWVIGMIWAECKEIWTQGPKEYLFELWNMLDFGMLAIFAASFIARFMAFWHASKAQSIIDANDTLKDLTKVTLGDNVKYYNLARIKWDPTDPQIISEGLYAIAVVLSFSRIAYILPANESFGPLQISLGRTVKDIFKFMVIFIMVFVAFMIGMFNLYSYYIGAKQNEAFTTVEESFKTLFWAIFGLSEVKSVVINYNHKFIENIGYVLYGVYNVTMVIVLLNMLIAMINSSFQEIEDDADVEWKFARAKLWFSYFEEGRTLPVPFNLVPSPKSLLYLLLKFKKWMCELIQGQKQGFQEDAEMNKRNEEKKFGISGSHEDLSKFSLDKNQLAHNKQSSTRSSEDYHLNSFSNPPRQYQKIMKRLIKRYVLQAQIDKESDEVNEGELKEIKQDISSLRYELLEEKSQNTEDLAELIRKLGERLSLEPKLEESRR
TRPC6 act – mouse TRPC6 channel activation; Q61143; HEK293-TRPC6 membrane potential dye fluorescence; stronger effect = higher value; B-score at 10 µM; actives 0.13% (n = 310,000);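 active = B-score of the integrated fluorescence ratio above library mean plus 3 SD, and starting fluorescence ratio within library mean plus 5 SD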;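 also: higher score means more depolarization so channel activation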
TRPC4 sel inh 2 – second check of whether TRPC6 inhibitors also affect mouse TRPC4 | inhibition, % at 10 µM | HEK293 TRPC4/MOR, membrane potential dye fluorescence; channel activated by saturating DAMGO dose | actives 42% (n = 920) | shares compounds with TRPC6 inh | AID 2776;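 active = compounds whose fluorescence signal differed from control wells by over 3 SD, either direction, in both duplicate plates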
TRPC4 spec – mouse TRPC4 off-target activity of TRPC6 inhibitors | shares compounds with TRPC6 inh | HEK293 TRPC4/mu-opioid, membrane potential fluorescence | activity change, negative = inhibition, % at 10 µM | actives 61% (n = 920);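 active = rise or fall in signal beyond 3 SD of buffer-only wells in both replicate plates, either sign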;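 also: integrated kinetic ratio of fluorescence range over baseline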
HEK293 MPD ctr 2-1 – parental HEK293 nonspecific activity of TRPC6 inhibitors, second screen | parental HEK293 membrane potential dye fluorescence; maximal acetylcholine challenge after compound addition | signal change vs control, % at 10 µM | actives 31% (n = 920) | AID 2779 | shares compounds with TRPC6 inh;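 active = membrane potential signal moving either way by over 3 SD of the maximum-effect control, in both duplicate plates, meaning non-specific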
HEK293 MPD ctr-1 – counter-screen for TRPC6 inhibitors: effect in parental HEK293 cells. shares compounds with TRPC6 inh. parental HEK293 membrane potential dye fluorescence. membrane potential signal change, % at 10 µM. actives 60% (n = 920). AID 2780;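 active = membrane potential signal shifting up or down by more than 3 SD of buffer-only wells, on both duplicate plates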
HEK293 MPD ctr-2 – counter-screen for TRPC6 modulators: effect in parental HEK293 cells. shares compounds with TRPC6 inh. membrane potential dye fluorescence. membrane potential signal change, % at 10 µM. actives 51% (n = 2,400);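 active = membrane potential signal moves up or down beyond 5 SD from buffer-only wells, on both duplicate plates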
HEK293 MPD ctr 2-2 – second counter-screen for TRPC6 modulators: effect in parental HEK293 cells | shares compounds with TRPC6 inh | membrane potential dye fluorescence; after compound, maximal acetylcholine stimulation | inhibition, % at 10 µM | actives 14% (n = 2,400) | AID 488926;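 active = membrane potential signal drops by more than 5 SD from the mean control signal, in both duplicate plates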
TRPC4/MOR mod – selectivity of TRPC6 modulators against mouse TRPC4. shares compounds with TRPC6 inh. actives 69% (n = 2,400). AID 488927. HEK293 TRPC4/mu-opioid, membrane potential fluorescence. percent change from control (negative = decrease, positive = increase), % at 10 µM;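 active = membrane potential signal moved up or down beyond 5 SD of buffer control wells, in both duplicate plates, actives on both sides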
TRPC4 ctr inh 2 – second selectivity test of TRPC6 modulators against mouse TRPC4; shares compounds with TRPC6 inh; HEK293 TRPC4/mu-opioid, membrane potential dye fluorescence; stimulated with maximal-effect DAMGO; inhibition, % at 10 µM; actives 55% (n = 2,400);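 active = drop in membrane potential signal beyond 5 SD of the control wells in both duplicate plates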;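 also: TRPC4 counter screen for TRPC6 hits run under conditions tuned for TRPC6 not TRPC4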
TRPC6 inh conf – mouse TRPC6 inhibitor confirmation; shares compounds with TRPC6 inh; HEK293-TRPC6, membrane potential dye, ACh-evoked depolarization; inhibition, % at 10 µM; actives 43% (n = 3,300); AID 488960;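 active = fluorescence ratio falls more than 5 SD below the full-stimulation control mean, in both duplicate runs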;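 also: integrated fluorescence ratio of peak minus minimum over baseline after agonist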
TRPC6 act conf – confirmation of mouse TRPC6 activators | shares compounds with TRPC6 inh | AID 488961 | actives 11% (n = 2,800) | HEK293-TRPC6 membrane potential dye fluorescence, FDSS | activation, % at 10 µM;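 active = ratio signal rise beyond 5 SD above unstimulated control wells' mean, seen in both duplicate runs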
Numbers stand for hits. Most compounds without a hit are left out; they make up all but 2.3% or so of the library.

`COC(=O)c1ccccc1NC(=O)COC(=O)C1CCCCC1` gave TRPC4 block inactive, TRPC4 PAM inactive, TRPC4 act inactive, TRPC6 inh -5, TRPC6 act inactive, HEK293 MPD ctr-2 142%, HEK293 MPD ctr 2-2 inactive, TRPC4/MOR mod 31%, TRPC4 ctr inh 2 inactive and TRPC6 inh conf 41%.
For Cc1ccccc1N(CC(=O)NCC1CCCO1)C(=O)CCC(=O)Nc1nccs1 (stereo unspecified) the results were TRPC4 block inactive, TRPC4 PAM inactive, TRPC4 act inactive, TRPC6 inh inactive and TRPC6 act inactive.
O=C(NC1CC1)C1CCN(C2CCN(C(=O)CCOc3ccccc3)CC2)CC1 was read as TRPC4 block inactive, TRPC4 PAM inactive, TRPC4 act inactive, TRPC6 inh inactive, TRPC6 act 30.2, HEK293 MPD ctr-2 245.5%, HEK293 MPD ctr 2-2 inactive, TRPC4/MOR mod 75.5%, TRPC4 ctr inh 2 inactive, TRPC6 inh conf inactive and TRPC6 act conf 66.0%.
Screening Cc1ccccc1C(=O)NNC(=O)/C=C/c1ccccc1 returned TRPC4 block inactive, TRPC4 PAM inactive, TRPC4 act inactive, TRPC6 inh inactive and TRPC6 act inactive.
Screening Cc1cc(Cc2ccc([N+](=O)[O-])cc2)c(C)cn1 returned TRPC4 block inactive, TRPC4 PAM inactive, TRPC4 act inactive, TRPC6 inh inactive and TRPC6 act inactive.
For CCCCc1nc2ccccc2c(N)c1CCC (tested in a mixture with another compound) the results were TRPC4 block -6, TRPC4 PAM inactive, TRPC4 act inactive, TRPC6 inh -7.6, TRPC6 act inactive, TRPC4 sel inh 2 15%, TRPC4 spec inactive, HEK293 MPD ctr 2-1 inactive, HEK293 MPD ctr-1 0.7%, TRPC6 inh conf 59% and TRPC6 act conf inactive.
`C/C(=N/Nc1ccnc2cc(Cl)ccc12)c1ccc(O)cc1` gave TRPC4 block inactive, TRPC4 PAM inactive, TRPC4 act inactive, TRPC6 inh inactive and TRPC6 act inactive.
CCn1c(-c2cc(-c3ccc(C)c(C)c3)nc3ccccc23)n[nH]c1=S was read as TRPC4 block inactive, TRPC4 PAM inactive, TRPC4 act inactive, TRPC6 inh inactive and TRPC6 act inactive.
`CCCCOC(=O)c1ccc(NC(=O)COC(=O)C2CSC3(C)CCC(=O)N23)cc1` (stereo unspecified) gave TRPC4 block inactive, TRPC4 PAM inactive, TRPC4 act inactive, TRPC6 inh -5.7, TRPC6 act inactive, HEK293 MPD ctr-2 inactive, HEK293 MPD ctr 2-2 inactive, TRPC4/MOR mod inactive, TRPC4 ctr inh 2 inactive and TRPC6 inh conf 75%.
`O=C(c1ccc([N+](=O)[O-])cc1[N+](=O)[O-])n1cnc2ccccc21` gave TRPC4 block inactive, TRPC4 PAM inactive, TRPC4 act inactive, TRPC6 inh inactive and TRPC6 act inactive.
Screening CCOC(=O)c1c(NC(=O)COC(=O)c2cc(OC)c(OC)cc2[N+](=O)[O-])sc(C)c1C returned TRPC4 block inactive, TRPC4 PAM inactive, TRPC4 act inactive, TRPC6 inh -5.1, TRPC6 act inactive, HEK293 MPD ctr-2 inactive, HEK293 MPD ctr 2-2 inactive, TRPC4/MOR mod inactive, TRPC4 ctr inh 2 40%, TRPC6 inh conf inactive and TRPC6 act conf inactive.
CC(C)(C)c1ccc(C(CC(=O)O)NC(=O)Cc2ccc(Cl)cc2)cc1 (stereo unspecified) was read as TRPC4 block inactive, TRPC4 PAM inactive, TRPC4 act inactive, TRPC6 inh inactive and TRPC6 act inactive.
`COC(=O)c1cc2ccsc2n1Cc1cc(=O)n2ccccc2n1` gave TRPC4 block inactive, TRPC4 PAM inactive, TRPC4 act inactive, TRPC6 inh -5.76, TRPC6 act inactive, HEK293 MPD ctr-2 inactive, HEK293 MPD ctr 2-2 inactive, TRPC4/MOR mod 8.5%, TRPC4 ctr inh 2 inactive, TRPC6 inh conf 56.0% and TRPC6 act conf inactive.
For CCN(CC)CCNC(=O)c1ccc(NC(=O)c2cccc(S(=O)(=O)Nc3ccc(C)cc3)c2)cc1 the results were TRPC4 block inactive, TRPC4 PAM inactive, TRPC4 act inactive, TRPC6 inh -9.71, TRPC6 act inactive, TRPC4 sel inh 2 inactive, TRPC4 spec inactive, HEK293 MPD ctr 2-1 41.0%, HEK293 MPD ctr-1 inactive, TRPC6 inh conf 56.1% and TRPC6 act conf inactive.
`CSc1ccccc1NC(=O)c1ccccc1N(Cc1ccccc1)S(C)(=O)=O` gave TRPC4 block inactive, TRPC4 PAM inactive, TRPC4 act inactive, TRPC6 inh -5.15, TRPC6 act inactive, HEK293 MPD ctr-2 141.5%, HEK293 MPD ctr 2-2 inactive, TRPC4/MOR mod 29.5%, TRPC4 ctr inh 2 inactive and TRPC6 inh conf inactive.
